pEC50, pIC50: −log10 of the molar value. Calls of active or inactive are those of the source. The rule behind the calls is not given here.
What was measured:
[1] = tested on: HEp-2; test: Effective dose required to inhibit colony formation of H.Ep-2 cells; type: functional; settings: Homo sapiens, read-out: ED50 (the source's name)
Outline: (§1)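 Colony-forming viability assay in H.Ep.-2 cells. The ED50 is the concentration that inhibits colony formation by 50%.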

[2] = tested on: P388; test: Compound was tested for cytotoxicity against P388 cells; IA=Inactive; type: functional, cell-based; settings: Mus musculus
[3] = Compound was tested for activity against 10 isolated folate-utilizing enzymes; IA=Inactive
[4] = tested on: L1210; test: Compound was tested for activity against L1210 cells in mice; IA=Inactive; type: functional, cell-based; settings: Mus musculus
[5] = tested on: HEp-2; test: Dose of compound required to inhibit colony formation of H.Ep-2 cells; type: functional, cell-based; settings: Homo sapiens; outline: as §1

| pEC50 [1] | Activity [3] | pIC50 [5] | SMILES | Cytotoxicity [2] | Cytotoxicity [4] |
| --- | --- | --- | --- | --- | --- |
| 5.40 | – | – | CCOC(=O)CCCCCCNC(=O)N1c2c(O)nc(N)nc2NCC1CNc1ccc(C(=O)NC(CCC(=O)O)C(=O)O)cc1 (stereo not given) | inactive | – |
| – | inactive | – | NC(=O)N1c2c(O)nc(N)nc2NCC1CNc1ccc(C(=O)NC(CCC(=O)O)C(=O)O)cc1 (stereo not given) | – | inactive |
| – | – | < 4.60 | CCOC(=O)CCCCCCCC/N=C(\S)N1c2c(O)nc(N)nc2NCC1CNc1ccc(C(=O)NC(CCC(=O)O)C(=O)O)cc1 (stereo not given) | inactive | – |
| – | inactive | – | CC/N=C(\S)N1c2c(O)nc(N)nc2NCC1CNc1ccc(C(=O)NC(CCC(=O)O)C(=O)O)cc1 (stereo not given) | – | inactive |
| 4.89 | – | – | CCOC(=O)CCCCCNC(=O)N1c2c(O)nc(N)nc2NCC1CNc1ccc(C(=O)NC(CCC(=O)O)C(=O)O)cc1 (stereo not given) | inactive | – |
| 4.62 | – | – | CCOC(=O)CCCCCCCNC(=O)N1c2c(O)nc(N)nc2NCC1CNc1ccc(C(=O)NC(CCC(=O)O)C(=O)O)cc1 (stereo not given) | – | – |
| – | – | < 4.60 | CCOC(=O)CCCCCC/N=C(\S)N1c2c(O)nc(N)nc2NCC1CNc1ccc(C(=O)NC(CCC(=O)O)C(=O)O)cc1 (stereo not given) | – | – |
| – | – | < 4.60 | CCOC(=O)CCCCCCC/N=C(\S)N1c2c(O)nc(N)nc2NCC1CNc1ccc(C(=O)NC(CCC(=O)O)C(=O)O)cc1 (stereo not given) | – | – |
| – | – | < 4.60 | CCOC(=O)CCCCC/N=C(\S)N1c2c(O)nc(N)nc2NCC1CNc1ccc(C(=O)NC(CCC(=O)O)C(=O)O)cc1 (stereo not given) | – | – |
| – | inactive | – | Nc1nc(O)c2c(n1)NCC(CNc1ccc(C(=O)NC(CCC(=O)O)C(=O)O)cc1)N2/C(S)=N/c1ccccc1 (stereo not given) | – | inactive |
| 4.46 | – | – | CCOC(=O)CCCCCCCCNC(=O)N1c2c(O)nc(N)nc2NCC1CNc1ccc(C(=O)NC(CCC(=O)O)C(=O)O)cc1 (stereo not given) | inactive | – |
| – | inactive | – | Nc1nc(O)c2c(n1)NCC(CNc1ccc(C(=O)NC(CCC(=O)O)C(=O)O)cc1)N2C(=O)NCCCl (stereo not given) | – | inactive |
